{
  "source": "paper PMC11040122",
  "about": "(Heliyon, 2024)",
  "data": [
    {"system": "SlSCP-2", "test": "not given", "settings": "read-out: IC50 values reported for natural compounds; cited from earlier work", "units": {"IC50": "µM"}, "values": [
      {"compound": "CCCCC/C=C\\C/C=C\\C/C=C\\C/C=C\\CCCC(=O)O", "note": "[arachidonate]", "IC50": 18.1},
      {"compound": "CC(C)CCC[C@@H](C)[C@H]1CC[C@H]2[C@@H]3CC=C4C[C@@H](O)CC[C@]4(C)[C@H]3CC[C@]12C", "note": "[cholesterol]", "IC50": 50.1},
      {"compound": "CCCCCCCC/C=C\\CCCCCCCC(=O)O", "note": "[oleic acid]", "IC50": 24.4},
      {"compound": "CCCCCCCCCCCCCCCC(=O)O", "note": "[palmitic acid]", "IC50": 59.1},
      {"compound": "CCCCCCCCCCCCCCCCCC(=O)O", "note": "[stearic acid]", "IC50": 39.8}
    ]},
    {"system": "Sf9 cells", "test": "In vitro toxicity / cell growth inhibition rate", "type": "cell-based, Spodoptera frugiperda", "settings": "MTT assay, 72 h of treatment", "outline": "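Sf9 cells (2 × 10^4 cells/mL) in Grace's medium with 10 % FBS, exposed in triplicate to test compound (0.5–100 μM, from DMSO stocks); DMSO negative control. Incubated at 30 °C, humidified, no CO2, for 3–5 days until control wells near confluent. MTT (5 mg/mL) added for 4 h at 30 °C, formazan dissolved in DMSO, A570 read. IR = (1 − At/Ac) × 100; mean ± SD.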", "units": {"%IR At 100 μM (percent inhibition of cell growth rate)": "%"}, "values": [
      {"compound": "COc1c(O)cc2oc3cc(O)c(CC=C(C)C)c(O)c3c(=O)c2c1CC=C(C)C", "note": "[Alpha-mangostin]", "%IR At 100 μM (percent inhibition of cell growth rate)": 52.18}
    ]}
  ]
}
